Laboratory results reported in ChEMBL document CHEMBL3351863, “Optimization of 2-phenyl-pyrimidine-4-carboxamides towards potent, orally bioavailable and selective P2Y(12) antagonists for inhibition of platelet aggregation” (Bioorg Med Chem Lett, 2014).

Assays:
[1] = Solubility in basic pH; format: physicochemical
Liver microsome [2] = experiment: Metabolic stability assay in rat liver microsomes assessed as parent drug disappearance at 1 uM after 20 mins by HPLC and mass spectrometry method; format: ADME
Cytochrome P450 3A4 [3] = target: T1, Cytochrome P450 3A4 (Homo sapiens, UniProt P08684); experiment: Inhibition of CYP3A4 in human liver microsomes assessed as reduction in midazolam 1'-hydroxylation; format: ADME
Platelet [4] = experiment: Inhibition of ADP-induced platelet aggregation in human platelet rich plasma assessed as remaining activity at 100 nM by in-vitro light transmission aggregometry assay; format: functional
Summary of the method: (§1)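 Light transmission aggregometry in human platelet-rich plasma; compound incubated, aggregation triggered with 3 µM ADP; remaining activity (RA) recorded at a single compound level (1000, 500 or 100 nM).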

Cytochrome P450 3A4 [5] = target: T1, Cytochrome P450 3A4; experiment: Inhibition of CYP3A4 in human liver microsomes assessed as reduction in testosterone 6beta-hydroxylation; format: ADME
P2Y purinoceptor 12 = P2Y purinoceptor 12 (Homo sapiens, UniProt Q9H244); experiment: Displacement of [3H]-2-methyl-thio-adenosine 5'-diphosphate from human recombinant P2Y12 expressed in CHO cell membranes by scintillation counting method
Summary of the method: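 CHO cells expressing recombinant P2Y₁₂ receptors, incubated with tritium-labeled 2-methyl-thio-adenosine 5'-diphosphate plus test compound; IC₅₀ from displacement curves, each point in triplicate; reference compound run with every compound set, and set re-analyzed if its IC₅₀ fell outside pre-set 95% confidence interval.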

Cytochrome P450 2C9 = Cytochrome P450 2C9 (Homo sapiens, UniProt P11712); experiment: Inhibition of CYP2C9 in human liver microsomes assessed as reduction in diclofenac 4'-hydroxylation; format: ADME
Cytochrome P450 2D6 = Cytochrome P450 2D6 (Homo sapiens, UniProt P10635); experiment: Inhibition of CYP2D6 in human liver microsomes assessed as reduction in dextromethorphan-O demethylation; format: ADME
[6] = Solubility in neutral pH; format: physicochemical
Liver microsome [7] = experiment: Metabolic stability assay in human liver microsomes assessed as parent drug disappearance at 1 uM after 20 mins by HPLC and mass spectrometry method; format: ADME
[8] = target: Voltage-gated inwardly rectifying potassium channel KCNH2 (Homo sapiens, UniProt Q12809); experiment: Inhibition of human ERG expressed in HEK cells by patch-clamp assay; format: cell-based; settings: hek293
Platelet [9] = experiment: Inhibition of ADP-induced platelet aggregation in human platelet rich plasma assessed as remaining activity at 500 nM by in-vitro light transmission aggregometry assay; format: functional; summary of the method: as §1
Platelet [10] = experiment: Inhibition of ADP-induced platelet aggregation in human platelet rich plasma by in-vitro light transmission aggregometry assay; format: functional; settings: Homo sapiens, Platelet, Plasma
Summary of the method: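 Human platelet-rich plasma incubated with compound, aggregation induced by 3 µM ADP and read by light transmission aggregometry; IC₅₀ derived from concentration–response curve.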

[11] = Potency shift, ratio of IC50 for inhibition of ADP-induced platelet aggregation in human platelet rich plasma to IC50 for displacement of [3H]-2-methyl-thio-adenosine 5'-diphosphate from human recombinant P2Y12 expressed in CHO cell membranes

T1 sequence (P08684 whole entry): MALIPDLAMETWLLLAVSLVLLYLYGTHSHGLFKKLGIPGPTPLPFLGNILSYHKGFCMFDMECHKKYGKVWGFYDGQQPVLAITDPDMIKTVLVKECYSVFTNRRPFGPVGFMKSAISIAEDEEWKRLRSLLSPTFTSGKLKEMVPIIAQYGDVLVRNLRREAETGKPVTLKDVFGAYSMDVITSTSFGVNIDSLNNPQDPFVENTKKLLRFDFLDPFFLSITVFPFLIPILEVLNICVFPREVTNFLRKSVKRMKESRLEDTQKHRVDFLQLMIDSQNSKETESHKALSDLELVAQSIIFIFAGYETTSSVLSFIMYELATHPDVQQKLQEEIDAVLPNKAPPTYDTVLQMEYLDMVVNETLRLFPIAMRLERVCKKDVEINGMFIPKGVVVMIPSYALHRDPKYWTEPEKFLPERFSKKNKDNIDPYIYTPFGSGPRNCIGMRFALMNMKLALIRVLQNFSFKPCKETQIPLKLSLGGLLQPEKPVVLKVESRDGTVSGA
Chain of Cytochrome P450 2D6 (P10635 whole entry): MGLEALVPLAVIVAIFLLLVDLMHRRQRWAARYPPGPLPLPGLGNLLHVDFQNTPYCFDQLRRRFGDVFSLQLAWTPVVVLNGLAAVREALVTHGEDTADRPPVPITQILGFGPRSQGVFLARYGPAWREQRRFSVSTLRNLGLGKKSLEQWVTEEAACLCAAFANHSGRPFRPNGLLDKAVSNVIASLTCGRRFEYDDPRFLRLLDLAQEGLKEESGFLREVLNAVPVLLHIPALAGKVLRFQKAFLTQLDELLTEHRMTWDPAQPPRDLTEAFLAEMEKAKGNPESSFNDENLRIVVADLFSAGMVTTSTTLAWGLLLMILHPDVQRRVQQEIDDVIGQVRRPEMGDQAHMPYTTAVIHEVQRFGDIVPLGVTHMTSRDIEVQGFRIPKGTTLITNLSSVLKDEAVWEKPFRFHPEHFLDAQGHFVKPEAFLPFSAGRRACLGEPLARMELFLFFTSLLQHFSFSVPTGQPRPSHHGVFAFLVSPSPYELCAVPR
Chain of Cytochrome P450 2C9 (P11712 whole entry): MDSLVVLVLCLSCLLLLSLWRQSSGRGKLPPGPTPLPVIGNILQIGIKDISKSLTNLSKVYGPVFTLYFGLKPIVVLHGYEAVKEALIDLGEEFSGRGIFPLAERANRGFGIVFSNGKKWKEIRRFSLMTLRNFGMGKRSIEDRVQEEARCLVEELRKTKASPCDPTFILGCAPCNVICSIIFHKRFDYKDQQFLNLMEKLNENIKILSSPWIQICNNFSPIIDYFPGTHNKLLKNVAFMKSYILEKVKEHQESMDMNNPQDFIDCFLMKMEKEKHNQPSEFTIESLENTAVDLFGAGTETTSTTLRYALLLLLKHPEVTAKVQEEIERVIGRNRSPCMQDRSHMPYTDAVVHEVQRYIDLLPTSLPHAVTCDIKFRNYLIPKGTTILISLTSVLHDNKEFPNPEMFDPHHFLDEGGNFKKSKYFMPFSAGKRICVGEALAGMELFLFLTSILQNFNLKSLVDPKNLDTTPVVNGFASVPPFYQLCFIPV
Chain of P2Y purinoceptor 12 (Q9H244 whole entry): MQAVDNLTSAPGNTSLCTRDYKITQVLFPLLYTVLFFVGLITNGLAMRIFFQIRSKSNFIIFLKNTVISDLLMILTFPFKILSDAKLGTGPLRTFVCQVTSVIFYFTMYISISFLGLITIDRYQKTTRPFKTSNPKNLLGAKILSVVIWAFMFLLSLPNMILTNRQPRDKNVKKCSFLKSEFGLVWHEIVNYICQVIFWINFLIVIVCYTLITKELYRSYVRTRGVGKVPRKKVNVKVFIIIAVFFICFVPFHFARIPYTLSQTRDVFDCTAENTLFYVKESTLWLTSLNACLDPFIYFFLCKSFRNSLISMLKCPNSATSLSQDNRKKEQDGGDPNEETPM
Chain of Voltage-gated inwardly rectifying potassium channel KCNH2 (Q12809 whole entry): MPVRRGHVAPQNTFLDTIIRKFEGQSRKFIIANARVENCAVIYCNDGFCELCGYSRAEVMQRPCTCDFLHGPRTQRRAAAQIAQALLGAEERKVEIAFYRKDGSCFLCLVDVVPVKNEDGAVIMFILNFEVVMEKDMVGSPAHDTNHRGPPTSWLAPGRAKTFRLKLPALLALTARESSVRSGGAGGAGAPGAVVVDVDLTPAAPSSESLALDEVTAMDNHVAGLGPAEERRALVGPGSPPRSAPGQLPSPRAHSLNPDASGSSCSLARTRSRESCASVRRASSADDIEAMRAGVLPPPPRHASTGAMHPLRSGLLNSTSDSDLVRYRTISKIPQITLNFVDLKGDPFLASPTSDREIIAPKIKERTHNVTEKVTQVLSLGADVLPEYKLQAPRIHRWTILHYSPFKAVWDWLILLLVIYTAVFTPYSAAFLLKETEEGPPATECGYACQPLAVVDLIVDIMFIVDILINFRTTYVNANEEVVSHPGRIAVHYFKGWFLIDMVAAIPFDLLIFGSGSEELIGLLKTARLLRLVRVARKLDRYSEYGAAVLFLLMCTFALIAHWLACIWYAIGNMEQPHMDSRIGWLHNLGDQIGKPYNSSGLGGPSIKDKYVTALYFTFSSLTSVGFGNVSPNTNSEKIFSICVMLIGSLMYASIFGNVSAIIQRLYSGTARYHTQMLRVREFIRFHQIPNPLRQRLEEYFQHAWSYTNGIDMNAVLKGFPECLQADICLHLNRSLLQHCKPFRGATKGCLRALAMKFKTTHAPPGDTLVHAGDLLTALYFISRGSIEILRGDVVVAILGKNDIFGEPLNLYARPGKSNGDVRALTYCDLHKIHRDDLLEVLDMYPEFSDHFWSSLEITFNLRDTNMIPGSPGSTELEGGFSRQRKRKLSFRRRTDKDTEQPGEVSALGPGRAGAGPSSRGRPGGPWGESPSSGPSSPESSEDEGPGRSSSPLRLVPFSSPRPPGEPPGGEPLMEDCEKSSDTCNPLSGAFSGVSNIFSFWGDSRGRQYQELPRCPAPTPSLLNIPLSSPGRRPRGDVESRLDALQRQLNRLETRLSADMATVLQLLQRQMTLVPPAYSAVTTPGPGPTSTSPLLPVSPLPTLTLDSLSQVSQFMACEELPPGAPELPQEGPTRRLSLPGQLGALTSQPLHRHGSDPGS

| solubility [1] | Stability (Liver microsome [2]) | inhibition (INH) (Cytochrome P450 3A4 [3]) | inhibition (INH) (Cytochrome P450 3A4 [5]) | IC50 (P2Y purinoceptor 12) | inhibition (INH) (Cytochrome P450 2C9) | inhibition (INH) (Cytochrome P450 2D6) | solubility [6] | Stability (Liver microsome [7]) | IC50 (Platelet [10]) | Structure (SMILES) | Activity (Platelet [4]) | inhibition (INH) [8] | Activity (Platelet [9]) | Ratio IC50 [11] |
| --- | --- | --- | --- | --- | --- | --- | --- | --- | --- | --- | --- | --- | --- | --- |
| soluble | Stable | Not Active | Not Active | 46 nM | Not Active | Not Active | soluble | Stable | 68 nM | CCOC(=O)N1CCN(C(=O)[C@H](CCC(=O)O)NC(=O)c2cc(N3CC[C@H](O)C3)nc(-c3ccccc3)n2)CC1 | <70% | Not Active | <30% | 1.5 |
| soluble | Stable | Not Active | Not Active | 31 nM | Not Active | Not Active | soluble | Stable | 523 nM | CCOC(=O)N1CCN(C(=O)[C@H](CCC(=O)O)NC(=O)c2cc(-c3ccc(OC)cc3)nc(-c3ccccc3)n2)CC1 |  | Not Active | 30% | 17 |
| soluble | Stable | Not Active | Not Active | 291 nM | Not Active | Not Active | soluble | Stable |  | CCOC(=O)N1CCN(C(=O)[C@H](CCC(=O)O)NC(=O)c2cc(N3CCCCC3CN(C)C)nc(-c3ccccc3)n2)CC1 (some centres undefined) |  | Not Active | 30% |  |
| soluble | Stable | Not Active | Not Active | 533 nM | Not Active | Not Active | soluble | Stable |  | CCOC(=O)N1CCN(C(=O)[C@H](CCC(=O)O)NC(=O)c2cc(CN3CCCCC3)nc(-c3ccccc3)n2)CC1 |  | Not Active |  |  |
| soluble | Stable | Not Active | Not Active | 2780 nM | Not Active | Not Active | soluble | Stable |  | CCOC(=O)N1CCN(C(=O)[C@H](CCC(=O)O)NC(=O)c2cc(NCCN(C)C)nc(-c3ccccc3)n2)CC1 |  | Not Active |  |  |
| soluble | Stable | Not Active | Not Active |  | Not Active | Not Active | soluble | Stable |  | CCOC(=O)N1CCN(C(=O)[C@H](CCC(=O)O)NC(=O)c2cc(N3CCOCC3)nc(-c3ccccc3)n2)CC1 | <70% | Not Active | <30% |  |
| soluble | Stable | Not Active | Not Active | 428 nM | Not Active | Not Active | soluble | Stable |  | CCOC(=O)N1CCN(C(=O)[C@H](CCC(=O)O)NC(=O)c2cc(CN3CCOCC3)nc(-c3ccccc3)n2)CC1 |  | Not Active |  |  |
| soluble | Stable | Not Active | Not Active | 3 nM | Not Active | Not Active | soluble | Stable | 21 nM | CCCCOC(=O)N1CCN(C(=O)[C@H](CCC(=O)O)NC(=O)c2cc([C@H]3C[C@@H]3COC)nc(-c3ccccc3)n2)CC1 (racemic) |  | Not Active |  | 7 |
| soluble | Stable | Not Active | Not Active | 257 nM | Not Active | Not Active | soluble | Stable |  | CCOC(=O)N1CCN(C(=O)[C@H](CCC(=O)O)NC(=O)c2cc(NCCN3CCOCC3)nc(-c3ccccc3)n2)CC1 |  | Not Active | 30% |  |
| soluble | Stable | Not Active | Not Active | 279 nM | Not Active | Not Active | soluble | Stable |  | CCOC(=O)N1CCN(C(=O)[C@H](CCC(=O)O)NC(=O)c2cc(NCCCO)nc(-c3ccccc3)n2)CC1 |  | Not Active | 30% |  |
| soluble | Stable | Not Active | Not Active | 266 nM | Not Active | Not Active | soluble | Stable |  | CCOC(=O)N1CCN(C(=O)[C@H](CCC(=O)O)NC(=O)c2cc(NS(=O)(=O)c3ccccc3)nc(-c3ccccc3)n2)CC1 |  | Not Active |  |  |
| soluble | Stable | Not Active | Not Active |  | Not Active | Not Active | soluble | Stable | 139 nM | CCOC(=O)N1CCN(C(=O)[C@H](CCC(=O)O)NC(=O)c2cc(NC(C)COC)nc(-c3ccccc3)n2)CC1 (some centres undefined) | <70% | Not Active | <30% | 1.4 |
| soluble | Stable | Not Active | Not Active | 9 nM | Not Active | Not Active | soluble | Stable | 287 nM | CCCCOC(=O)N1CCN(C(=O)[C@H](CCC(=O)O)NC(=O)c2cc([C@H]3C[C@H]3COC)nc(-c3ccccc3)n2)CC1 (racemic) |  | Not Active |  | 32 |
| soluble | Stable | Not Active | Not Active |  | Not Active | Not Active | soluble | Stable |  | CCOC(=O)N1CCN(C(=O)[C@H](CCC(=O)O)NC(=O)c2cc(N[C@H]3CC[C@H](O)CC3)nc(-c3ccccc3)n2)CC1 |  | Not Active | 30% |  |
| soluble | Stable | Not Active | Not Active | 27 nM | Not Active | Not Active | soluble | Stable | 318 nM | CCOC(=O)N1CCN(C(=O)[C@H](CCC(=O)O)NC(=O)c2cc(-n3cc(C)cn3)nc(-c3ccccc3)n2)CC1 |  | Not Active | 30% | 12 |
| soluble | Stable | Not Active | Not Active | 201 nM | Not Active | Not Active | soluble | Stable |  | CCOC(=O)N1CCN(C(=O)[C@H](CCC(=O)O)NC(=O)c2cc(N3CCCCC3)nc(-c3ccccc3)n2)CC1 |  | Not Active | 30% |  |
| soluble | Stable | Not Active | Not Active | 95.5 nM | Not Active | Not Active | soluble | Stable | 724 nM | CCOC(=O)N1CCN(C(=O)[C@H](CCC(=O)O)NC(=O)c2cc(NC(C)C)nc(-c3ccccc3)n2)CC1 |  | Not Active |  | 7.6 |
